Calls of active or inactive are those of the source. No cut-off for these calls is given here.
How the values were obtained:
Format in all cases: functional
[1] = system: Xanthomonas oryzae pv. oryzae; assay: Antibacterial activity against Xanthomonas oryzae pv. oryzae XKK.12 assessed as growth inhibition at 6 X 10^-3 M measured after 1 to 2 days; conditions: for zone of inhibition at 6000 µM: read-out: IZ
Method in brief: (§1)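 Agar well diffusion. Each pathogen culture was mixed with top agar (PSA, KB or LB; 0.75% w/v agar) at 45 °C, 50 µL culture per 10 mL, and poured over LB plates bearing wells. Compound (25 or 100 µg in 50 µL DMSO) was added to the wells; 50 µL DMSO served as negative control. Plates were incubated at 30 °C for 1–2 days. The inhibition zone was measured in mm, including the 4 mm well. Three repeats, SD.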

[2] = system: Xanthomonas oryzae pv. oryzae; assay: Antibacterial activity against Xanthomonas oryzae pv. oryzae XKK.12 assessed as growth inhibition at 6 X 10^-3 measured after 1 to 2 days relative to ampicillin
[3] = system: Xanthomonas oryzae pv. oryzae; assay: Bacteriostatic activity against Xanthomonas oryzae pv. oryzae XKK.12 assessed as growth inhibition at 0.5 to 1.5 X 10^-4 M measured after 1 to 2 days
Burkholderia glumae = assay: Antibacterial activity against Burkholderia glumae AU6208 assessed as growth inhibition at 25 to 100 ug measured after 1 to 2 days; method in brief: as §1
Pseudomonas fuscovaginae = assay: Antibacterial activity against Pseudomonas fuscovaginae UPB0736 assessed as growth inhibition at 25 to 100 ug measured after 1 to 2 days; method in brief: as §1
[4] = system: Xanthomonas oryzae pv. oryzae; assay: Antibacterial activity against Xanthomonas oryzae pv. oryzae XKK.12 assessed as growth inhibition at 1.5 X 10^-3 M measured after 1 to 2 days; method in brief: as §1
[5] = system: Xanthomonas oryzae pv. oryzae; assay: Antibacterial activity against Xanthomonas oryzae pv. oryzae XKK.12 assessed as growth inhibition at 1.4 X 10^-3 M measured after 1 to 2 days; method in brief: as §1
[6] = system: Xanthomonas oryzae pv. oryzae; assay: Antibacterial activity against Xanthomonas oryzae pv. oryzae XKK.12 assessed as growth inhibition at 5.6 X 10^-3 M measured after 1 to 2 days; method in brief: as §1
[7] = system: Xanthomonas oryzae pv. oryzae; assay: Antibacterial activity against Xanthomonas oryzae pv. oryzae XKK.12 assessed as growth inhibition at 1.3 X 10^-3 M measured after 1 to 2 days; method in brief: as §1
[8] = system: Xanthomonas oryzae pv. oryzae; assay: Antibacterial activity against Xanthomonas oryzae pv. oryzae XKK.12 assessed as growth inhibition at 5.2 X 10^-3 M measured after 1 to 2 days; method in brief: as §1
[9] = system: Xanthomonas oryzae pv. oryzae; assay: Bactericidal activity against Xanthomonas oryzae pv. oryzae XKK.12 assessed as growth inhibition at 0.5 to 1.5 X 10^-4 M measured after 6 to 24 hrs
[10] = system: Xanthomonas oryzae pv. oryzae; assay: Antibacterial activity against Xanthomonas oryzae pv. oryzae XKK.12 assessed as growth inhibition at 5.2 X 10^-3 measured after 1 to 2 days relative to ampicillin
[11] = system: Xanthomonas oryzae pv. oryzae; assay: Antibacterial activity against Xanthomonas oryzae pv. oryzae XKK.12 assessed as growth inhibition at 1.0 X 10^-3 M measured after 1 to 2 days; method in brief: as §1
[12] = system: Xanthomonas oryzae pv. oryzae; assay: Antibacterial activity against Xanthomonas oryzae pv. oryzae XKK.12 assessed as growth inhibition at 4 X 10^-3 M measured after 1 to 2 days; method in brief: as §1
[13] = system: Xanthomonas oryzae pv. oryzae; assay: Antibacterial activity against Xanthomonas oryzae pv. oryzae XKK.12 assessed as growth inhibition at 0.5 X 10^-3 M measured after 1 to 2 days; method in brief: as §1
[14] = system: Xanthomonas oryzae pv. oryzae; assay: Antibacterial activity against Xanthomonas oryzae pv. oryzae XKK.12 assessed as growth inhibition at 2 X 10^-3 M measured after 1 to 2 days; conditions: read-out: IZ; method in brief: as §1
[15] = system: Xanthomonas oryzae pv. oryzae; assay: Antibacterial activity against Xanthomonas oryzae pv. oryzae XKK.12 assessed as growth inhibition at 2 X 10^-3 measured after 1 to 2 days relative to ampicillin
[16] = system: Xanthomonas oryzae pv. oryzae; assay: Bactericidal activity against Xanthomonas oryzae pv. oryzae XKK.12 assessed as decrease in survival rate at 0.5 to 1.5 X 10^-4 M measured after 6 to 24 hrs
[17] = system: Xanthomonas oryzae pv. oryzae; assay: Antibacterial activity against Xanthomonas oryzae pv. oryzae XKK.12 assessed as growth inhibition at 25 to 100 ug measured after 1 to 2 days; method in brief: as §1
[18] = system: Xanthomonas oryzae pv. oryzae; assay: Antibacterial activity against Xanthomonas oryzae pv. oryzae XKK.12 assessed as growth inhibition at 5.7 X 10^-3 M measured after 1 to 2 days; conditions: read-out: IZ; method in brief: as §1

CC[C@]1(C)C=C2C(=O)[C@@]3(O)OC(=O)[C@@]4(CCCC(C)(C)[C@H]34)[C@@]2(O)CC1
zone of inhibition at 6000 µM [1]: 11.6 mm
growth inhibition (GI) [2]: 22.3%
Activity [3]: Active
Activity (Burkholderia glumae): inactive
Activity (Pseudomonas fuscovaginae): inactive
inhibition zone (IZ) [4]: inactive

C=C[C@]1(C)C=C2[C@@H](O)C(=O)[C@H]3C(C)(C)CCC[C@]3(C(=O)OC)[C@@]2(O)CC1
inhibition zone (IZ) [5]: inactive
inhibition zone (IZ) [6]: inactive
Activity (Burkholderia glumae): inactive
Activity (Pseudomonas fuscovaginae): inactive

C=C[C@]1(C)C=C2C(=O)[C@@]3(OC(C)=O)OC(=O)[C@@]4(CCCC(C)(C)[C@H]34)[C@@]2(O)CC1
zone of inhibition at 1300 µM ([7]; read-out: IZ): 15.8 mm
zone of inhibition at 5200 µM ([8]; read-out: IZ): 20.7 mm
Activity [3]: Active
Activity [9]: Active
Activity (Burkholderia glumae): inactive
Activity (Pseudomonas fuscovaginae): inactive
inhibition (INH) [10]: 39.8%

C=C[C@]1(C)C=C2C(=O)C[C@H]3C(C)(C)CCC[C@]3(C(=O)O)[C@@]2(O)CC1
inhibition zone (IZ) [1]: inactive
Activity (Burkholderia glumae): inactive
Activity (Pseudomonas fuscovaginae): inactive
inhibition zone (IZ) [4]: inactive

C=C[C@]1(C)C=C2C(=O)C[C@H]3C(C)(C)CCC[C@]3(C(=O)OC)[C@@]2(O)CC1
inhibition zone (IZ) [1]: inactive
Activity (Burkholderia glumae): inactive
Activity (Pseudomonas fuscovaginae): inactive
inhibition zone (IZ) [4]: inactive

C=C[C@]1(C)C=C2[C@@H](O)[C@@]3(O)OC(=O)[C@@]4(CCCC(C)(C)[C@H]34)[C@@]2(O)CC1
inhibition zone (IZ) [1]: inactive
Activity (Burkholderia glumae): inactive
Activity (Pseudomonas fuscovaginae): inactive
inhibition zone (IZ) [4]: inactive

C=C[C@@]1(C)CC[C@@]2(O)C(=C1C)C(=O)C(=O)[C@H]1C(C)(C)CCC[C@@]12C(=O)OC
inhibition zone (IZ) [5]: inactive
inhibition zone (IZ) [6]: inactive
Activity (Burkholderia glumae): inactive
Activity (Pseudomonas fuscovaginae): inactive

CC[C@]1(C)C=C2[C@@H](OC(C)=O)[C@@]3(O)OC(=O)[C@@]4(CCCC(C)(C)[C@H]34)[C@@]2(O)CC1
inhibition zone (IZ) [7]: inactive
inhibition zone (IZ) [8]: inactive
Activity (Burkholderia glumae): inactive
Activity (Pseudomonas fuscovaginae): inactive

C=C[C@]1(C)C=C2[C@@H](OC(C)=O)[C@@]3(O)OC(=O)[C@@]4(CCCC(C)(C)[C@H]34)[C@@]2(O)CC1
inhibition zone (IZ) [11]: inactive
inhibition zone (IZ) [12]: inactive
Activity (Burkholderia glumae): inactive
Activity (Pseudomonas fuscovaginae): inactive

C=C[C@@]1(C)CCC2=C(C(=O)[C@@]3(OC(C)=O)OC(=O)[C@@]24CCCC(C)(C)[C@H]34)C1OC(C)=O (some centres undefined)
inhibition zone (IZ) [13]: inactive
zone of inhibition at 2000 µM [14]: 15.3 mm
Activity [3]: Active
Activity (Burkholderia glumae): inactive
Activity (Pseudomonas fuscovaginae): inactive
inhibition (INH) [15]: 29.4%

C=C[C@]1(C)C=C2C(=O)[C@@]3(O)OC(=O)[C@@]4(CCCC(C)(C)[C@H]34)[C@@]2(O)CC1 [SPHAEROPSIDIN A]
zone of inhibition at 6000 µM [1]: 25.5 mm
growth inhibition (GI) [2]: 49%
Activity [9]: Active
Activity [16]: Active
Activity [17]: Active
zone of inhibition at 1500 µM ([4]; read-out: IZ): 18.3 mm

CC1(C)S[C@@H]2[C@H](NC(=O)[C@H](N)c3ccccc3)C(=O)N2[C@H]1C(=O)O [AMPICILLIN]
zone of inhibition at 5700 µM [18]: 52 mm

C=C[C@]1(C)C=C2C3(CO3)C(=O)[C@H]3C(C)(C)CCC[C@]3(C(=O)OC)[C@@]2(O)CC1 (some centres undefined)
inhibition zone (IZ) [7]: inactive
inhibition zone (IZ) [8]: inactive
Activity (Burkholderia glumae): inactive
Activity (Pseudomonas fuscovaginae): inactive

CC[C@]1(C)C=C2[C@@H](O)[C@@]3(O)OC(=O)[C@@]4(CCCC(C)(C)[C@H]34)[C@@]2(O)CC1
zone of inhibition at 6000 µM [1]: 8.9 mm
Activity [3]: inactive
Activity (Burkholderia glumae): inactive
Activity (Pseudomonas fuscovaginae): inactive
inhibition zone (IZ) [4]: inactive

C=C[C@]1(C)C=C(C=O)[C@@]2(CC1)OC(=O)[C@H]1C(C)(C)CCC[C@@]12C(=O)O
inhibition zone (IZ) [1]: inactive
Activity (Burkholderia glumae): inactive
Activity (Pseudomonas fuscovaginae): inactive
inhibition zone (IZ) [4]: inactive

C=C[C@@]1(C)CC[C@]2(O)[C@@]3(C(=O)OC)CCCC(C)(C)[C@@H]3C(=O)C(=O)[C@@]23C[C@@H]13
inhibition zone (IZ) [7]: inactive
inhibition zone (IZ) [8]: inactive
Activity (Burkholderia glumae): inactive
Activity (Pseudomonas fuscovaginae): inactive

C=C[C@]1(C)C=C2C3(CO3)C(=O)[C@H]3C(C)(C)CCC[C@]3(C(=O)OC)[C@@]2(OC)CC1 (some centres undefined)
inhibition zone (IZ) [7]: inactive
inhibition zone (IZ) [8]: inactive
Activity (Burkholderia glumae): inactive
Activity (Pseudomonas fuscovaginae): inactive

C=C[C@]1(C)C=C2[C@@H](O)C[C@H]3C(C)(C)CCC[C@]3(C(=O)O)[C@@]2(O)CC1
inhibition zone (IZ) [1]: inactive
Activity (Burkholderia glumae): inactive
Activity (Pseudomonas fuscovaginae): inactive
inhibition zone (IZ) [4]: inactive
